Assay results pooled from the literature.
Each line is one published result; the experiments were not run side by side.
Target: TGF-beta receptor type-1 (TGFBR1, Homo sapiens, UniProt P36897)
One construct used (P36897 34-503): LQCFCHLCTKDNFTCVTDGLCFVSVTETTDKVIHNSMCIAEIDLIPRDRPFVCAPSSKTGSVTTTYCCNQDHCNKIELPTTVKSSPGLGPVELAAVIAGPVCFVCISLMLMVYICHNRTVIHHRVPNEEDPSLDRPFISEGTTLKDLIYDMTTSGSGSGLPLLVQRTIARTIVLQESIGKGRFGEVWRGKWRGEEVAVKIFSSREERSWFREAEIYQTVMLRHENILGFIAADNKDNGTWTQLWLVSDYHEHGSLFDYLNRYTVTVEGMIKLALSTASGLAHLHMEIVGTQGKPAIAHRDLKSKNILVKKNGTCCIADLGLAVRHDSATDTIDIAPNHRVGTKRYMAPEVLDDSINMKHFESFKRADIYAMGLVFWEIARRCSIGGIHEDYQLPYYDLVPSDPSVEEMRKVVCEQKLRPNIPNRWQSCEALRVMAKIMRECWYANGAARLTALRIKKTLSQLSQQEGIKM

| Compound | read-out | technique | concentration | remaining binding [%] |
| --- | --- | --- | --- | --- |
| O=C(Nc1cccnn1)N1CCC(=Cc2cccc(Oc3ccc(C(F)(F)F)cn3)c2)CC1 | cell-free assay | competition with immobilised ligand | 1 µM | 61 |
| CC1CCCN1c1nccc(-c2cnn3ncccc23)n1 (centres unmarked) | binding |  | 1 µM | 100 |
| O=C(NCC1CCOCC1)c1n[nH]cc1NC(=O)c1c(F)cccc1F | binding | competition with immobilised ligand | 1 µM | 96 |
| CN([C@@H]1CCc2c(CC(=O)O)c3ccccc3n2C1)S(=O)(=O)c1ccc(F)cc1 | cell-free assay | competition with immobilised ligand | 1 µM | 100 |
| CN(c1nccc(-c2cnn3ncccc23)n1)C1CC1 | binding |  | 1 µM | 32 |
| CNC(=O)[C@@H]1CC[C@@H](n2c(-c3ccc4cnccc4c3)nc3ccc(C(=O)NCc4cccc(C(N)=O)c4)cc32)C1 | binding | competition with immobilised ligand | 1 µM | 88 |
| C[C@H](c1ccc(F)cc1)N(Cc1cccc(C(=O)O)c1)C(=O)c1cnc2ccccc2c1 | cell-free assay | competition with immobilised ligand | 1 µM | 96 |
| C=CC(=O)N1CCC(C(=O)NCC(=O)N2CCN(c3nc(-c4cnc(N)nc4C(F)F)nc(N4CCOCC4)n3)CC2)CC1 | binding | competition with immobilised ligand | 1 µM | 100 |
| CN(C)c1nccc(-c2cnn3ncccc23)n1 | binding |  | 1 µM | 100 |
| Cc1cnc(Nc2ccc(C(=O)N3CCC(N4CCCC4)CC3)cc2)nc1-c1cc2ccccc2s1 | binding | competition with immobilised ligand | 1 µM | 48 |
| CNCc1ccccc1-c1csc([C@@H](C)Nc2nc(C)nc3cc(OC)c(OC)cc23)c1 | cell-free assay | competition with immobilised ligand | 1 µM | 74 |
| O=C(NCCCN1CCOCC1)c1ccc(Nc2ncc(Cl)c(-c3ccc(Cl)s3)n2)cc1 | binding | competition with immobilised ligand | 1 µM | 69 |
| c1cncc(-c2cccc(Nc3nccc(NC4CCCCC4)n3)c2)c1 | binding | competition with immobilised ligand | 10 µM | 75 |
| CN(C)c1ncc(F)c(-c2cnn3ncccc23)n1 | binding |  | 1 µM | 86 |
| Nc1c(C(=O)NCc2ccc(C(=O)NCCCC3CCCCC3)cc2)cnn1-c1ccccc1 | cell-free assay | competition with immobilised ligand | 0.1 µM | 100 |
| C[C@@H]1CN(c2ccc3ncc(-c4ccc5[nH]nc(C6CC6)c5c4)n3n2)C[C@H](C)O1 | binding | competition with immobilised ligand | 50 nM | 100 |
| N[C@@H]1CCN(c2nccc(-c3cnn4ncccc34)n2)C1 | binding |  | 1 µM | 92 |
